In ChEMBL document CHEMBL1641579, “Synthesis and biological evaluation of 7-substituted-1-(3-bromophenylamino)isoquinoline-4-carbonitriles as inhibitors of myosin light chain kinase and epidermal growth factor receptor” (Bioorg Med Chem, 2011) one finds Activity data, which are given here for three molecules.

For assay [1], the target named is Insulin-like growth factor 1 receptor (Homo sapiens) (UniProt P08069). The experiment in a line: Inhibition of IGF1R assessed as residual activity at 10 uM. Summed up: (§1)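 Kinase panel screen run as a radioactive activity assay at single compound concentration. Score reported as percent activity remaining relative to DMSO controls (100%).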
Chain of Insulin-like growth factor 1 receptor (Homo sapiens) (P08069 31-736 limits assumed): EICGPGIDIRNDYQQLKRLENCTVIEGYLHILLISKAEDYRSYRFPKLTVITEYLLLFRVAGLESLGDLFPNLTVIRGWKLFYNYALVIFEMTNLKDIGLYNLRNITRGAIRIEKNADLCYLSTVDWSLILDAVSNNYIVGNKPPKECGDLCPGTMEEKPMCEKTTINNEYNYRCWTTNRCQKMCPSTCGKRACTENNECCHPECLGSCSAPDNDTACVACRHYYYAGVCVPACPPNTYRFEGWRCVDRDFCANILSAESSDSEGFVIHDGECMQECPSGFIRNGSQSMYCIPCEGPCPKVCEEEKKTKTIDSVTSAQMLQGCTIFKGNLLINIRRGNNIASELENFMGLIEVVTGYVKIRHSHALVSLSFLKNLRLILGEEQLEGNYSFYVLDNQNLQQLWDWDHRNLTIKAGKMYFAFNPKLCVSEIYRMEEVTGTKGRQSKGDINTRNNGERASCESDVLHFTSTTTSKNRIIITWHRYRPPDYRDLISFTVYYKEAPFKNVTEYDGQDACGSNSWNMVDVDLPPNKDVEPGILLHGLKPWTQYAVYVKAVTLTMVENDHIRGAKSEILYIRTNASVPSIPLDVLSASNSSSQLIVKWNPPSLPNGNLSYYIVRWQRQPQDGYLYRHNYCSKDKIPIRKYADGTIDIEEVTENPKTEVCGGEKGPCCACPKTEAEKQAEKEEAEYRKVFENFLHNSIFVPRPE
Chain of Insulin-like growth factor 1 receptor (Homo sapiens) (P08069 741-1367 limits assumed): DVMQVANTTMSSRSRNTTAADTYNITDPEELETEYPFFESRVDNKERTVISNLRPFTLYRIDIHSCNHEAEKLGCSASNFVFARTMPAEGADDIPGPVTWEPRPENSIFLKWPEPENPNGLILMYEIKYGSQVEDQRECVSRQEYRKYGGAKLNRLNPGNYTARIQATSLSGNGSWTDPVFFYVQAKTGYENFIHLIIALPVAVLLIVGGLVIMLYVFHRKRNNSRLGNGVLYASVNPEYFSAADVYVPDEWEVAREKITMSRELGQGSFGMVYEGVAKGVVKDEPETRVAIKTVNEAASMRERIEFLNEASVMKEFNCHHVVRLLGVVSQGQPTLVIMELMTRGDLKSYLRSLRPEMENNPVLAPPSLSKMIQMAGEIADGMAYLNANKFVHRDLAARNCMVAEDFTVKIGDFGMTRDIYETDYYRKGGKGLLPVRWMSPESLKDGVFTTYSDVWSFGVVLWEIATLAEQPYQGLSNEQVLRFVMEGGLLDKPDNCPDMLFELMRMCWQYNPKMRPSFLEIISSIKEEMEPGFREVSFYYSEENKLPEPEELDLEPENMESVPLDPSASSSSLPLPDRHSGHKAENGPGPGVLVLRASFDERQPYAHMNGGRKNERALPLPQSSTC
The nature of assay [2]: Inhibition of PHK assessed as residual activity at 10 uM. Summed up: (§2)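 Panel screen by radioactive kinase assay at a single inhibitor concentration. Score is the percent activity remaining relative to DMSO controls (100%).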
Assay [3] concerns the target T1, Serine/threonine-protein kinase Sgk1 (Homo sapiens) (UniProt O00141).
T1 sequence (whole entry): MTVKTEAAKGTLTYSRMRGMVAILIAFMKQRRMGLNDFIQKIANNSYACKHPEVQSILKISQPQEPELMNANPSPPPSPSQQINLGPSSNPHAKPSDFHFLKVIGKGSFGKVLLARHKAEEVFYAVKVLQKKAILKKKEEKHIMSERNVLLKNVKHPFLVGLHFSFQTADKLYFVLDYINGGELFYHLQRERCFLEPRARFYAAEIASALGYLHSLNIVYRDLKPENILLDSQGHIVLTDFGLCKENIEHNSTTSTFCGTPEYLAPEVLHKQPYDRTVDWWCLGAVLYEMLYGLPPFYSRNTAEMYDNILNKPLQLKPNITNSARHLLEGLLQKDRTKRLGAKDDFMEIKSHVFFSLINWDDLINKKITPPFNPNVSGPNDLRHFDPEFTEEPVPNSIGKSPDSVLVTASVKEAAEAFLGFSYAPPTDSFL
The experiment in a line: Inhibition of SGK1 assessed as residual activity at 10 uM. In short, it runs like this: as §2

Assay [4] concerns the target Myosin light chain kinase, smooth muscle (Homo sapiens, UniProt Q15746). The experiment in a line: Inhibition of smMLCK assessed as residual activity at 10 uM. In short, it runs like this: as §2
The target of assay [5] is Mitogen-activated protein kinase 8 (Homo sapiens) (UniProt P45983). Briefly: Inhibition of JNK1 assessed as residual activity at 10 uM. In short, it runs like this: as §1
Chain of Mitogen-activated protein kinase 8 (Homo sapiens) (P45983 whole entry, canonical isoform): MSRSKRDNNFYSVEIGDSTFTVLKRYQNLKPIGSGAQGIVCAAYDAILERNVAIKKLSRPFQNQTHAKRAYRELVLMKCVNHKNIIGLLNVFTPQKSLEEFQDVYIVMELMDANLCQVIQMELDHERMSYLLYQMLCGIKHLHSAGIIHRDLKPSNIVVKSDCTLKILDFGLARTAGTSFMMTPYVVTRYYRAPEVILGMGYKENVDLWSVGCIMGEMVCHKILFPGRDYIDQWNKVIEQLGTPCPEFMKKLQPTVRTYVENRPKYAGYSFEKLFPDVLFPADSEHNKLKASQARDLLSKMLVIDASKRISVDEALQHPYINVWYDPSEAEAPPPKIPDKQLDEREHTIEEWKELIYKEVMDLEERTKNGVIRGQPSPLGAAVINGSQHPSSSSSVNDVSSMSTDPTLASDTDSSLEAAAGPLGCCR
For assay [6], the target named is Casein kinase I isoform alpha (Homo sapiens) (UniProt P48729). The experiment in a line: Inhibition of CK1 assessed as residual activity at 10 uM. In short, it runs like this:
as §1

In assay [7] the target is Mitogen-activated protein kinase 1 (Homo sapiens) (UniProt P28482). The experiment in a line: Inhibition of ERK2 assessed as residual activity at 10 uM. Summed up:
as §1

The target in assay [8] is Receptor tyrosine-protein kinase erbB-4 (Homo sapiens) (UniProt Q15303). Briefly: Inhibition of HER4 assessed as residual activity at 10 uM. Summed up:
as §1

Assay [9] addresses Serine/threonine-protein kinase N2 (Homo sapiens) (UniProt Q16513). The experiment in a line: Inhibition of PRK2 assessed as residual activity at 10 uM. Summed up: as §2
For assay [10], the target named is T2, Mitogen-activated protein kinase 12 (Homo sapiens) (UniProt P53778).
T2 sequence (whole entry): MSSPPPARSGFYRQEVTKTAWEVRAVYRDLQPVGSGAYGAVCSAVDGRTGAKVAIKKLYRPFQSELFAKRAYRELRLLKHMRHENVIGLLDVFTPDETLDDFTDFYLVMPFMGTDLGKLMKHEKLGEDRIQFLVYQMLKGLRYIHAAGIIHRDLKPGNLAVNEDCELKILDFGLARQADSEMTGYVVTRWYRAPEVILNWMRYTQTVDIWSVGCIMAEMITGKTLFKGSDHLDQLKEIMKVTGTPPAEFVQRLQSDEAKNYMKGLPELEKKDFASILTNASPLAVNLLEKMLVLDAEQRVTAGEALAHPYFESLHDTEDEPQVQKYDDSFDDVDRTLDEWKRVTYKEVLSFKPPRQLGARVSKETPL
The experiment in a line: Inhibition of p38-gamma assessed as residual activity at 10 uM. Summed up:
as §2

The target of assay [11] is Misshapen-like kinase 1 (Homo sapiens) (UniProt Q8N4C8). Briefly: Inhibition of MINK1 assessed as residual activity at 10 uM. In short, it runs like this: as §1
The target in assay [12] is Mitogen-activated protein kinase kinase kinase 11 (Homo sapiens) (UniProt Q16584). Briefly: Inhibition of MLK3 assessed as residual activity at 10 uM. In short, it runs like this:
as §2

Assay [13] deals with T3, Dual specificity protein kinase TTK (Homo sapiens) (UniProt P33981).
T3 sequence (whole entry): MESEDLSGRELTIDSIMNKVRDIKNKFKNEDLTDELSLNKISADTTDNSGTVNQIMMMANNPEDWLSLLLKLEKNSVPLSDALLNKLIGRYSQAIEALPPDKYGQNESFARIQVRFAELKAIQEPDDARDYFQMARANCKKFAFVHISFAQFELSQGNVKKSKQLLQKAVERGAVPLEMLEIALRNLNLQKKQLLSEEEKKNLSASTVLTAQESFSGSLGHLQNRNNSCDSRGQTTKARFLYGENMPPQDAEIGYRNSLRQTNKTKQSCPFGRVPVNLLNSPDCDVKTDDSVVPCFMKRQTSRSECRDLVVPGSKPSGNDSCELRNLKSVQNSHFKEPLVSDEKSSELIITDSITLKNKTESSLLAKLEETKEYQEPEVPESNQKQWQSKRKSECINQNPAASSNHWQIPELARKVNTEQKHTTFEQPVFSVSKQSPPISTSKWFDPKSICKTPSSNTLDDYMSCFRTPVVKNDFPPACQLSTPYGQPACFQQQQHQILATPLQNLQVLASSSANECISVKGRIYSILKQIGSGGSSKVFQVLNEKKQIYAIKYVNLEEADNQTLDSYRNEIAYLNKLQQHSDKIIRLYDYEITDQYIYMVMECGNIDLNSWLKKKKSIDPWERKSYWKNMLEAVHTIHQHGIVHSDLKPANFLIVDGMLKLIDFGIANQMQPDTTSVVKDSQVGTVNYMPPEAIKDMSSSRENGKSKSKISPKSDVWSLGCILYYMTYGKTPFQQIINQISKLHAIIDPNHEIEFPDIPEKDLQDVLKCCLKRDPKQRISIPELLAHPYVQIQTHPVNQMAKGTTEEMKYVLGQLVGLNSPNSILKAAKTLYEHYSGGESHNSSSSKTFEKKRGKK
Briefly: Inhibition of TTK assessed as residual activity at 10 uM. Summed up:
as §2

In assay [14] the target is Tyrosine-protein kinase Lck (Homo sapiens) (UniProt P06239). The experiment in a line: Inhibition of Lck assessed as residual activity at 10 uM. Summed up: as §1
Chain of Tyrosine-protein kinase Lck (Homo sapiens) (P06239 whole entry, looked up): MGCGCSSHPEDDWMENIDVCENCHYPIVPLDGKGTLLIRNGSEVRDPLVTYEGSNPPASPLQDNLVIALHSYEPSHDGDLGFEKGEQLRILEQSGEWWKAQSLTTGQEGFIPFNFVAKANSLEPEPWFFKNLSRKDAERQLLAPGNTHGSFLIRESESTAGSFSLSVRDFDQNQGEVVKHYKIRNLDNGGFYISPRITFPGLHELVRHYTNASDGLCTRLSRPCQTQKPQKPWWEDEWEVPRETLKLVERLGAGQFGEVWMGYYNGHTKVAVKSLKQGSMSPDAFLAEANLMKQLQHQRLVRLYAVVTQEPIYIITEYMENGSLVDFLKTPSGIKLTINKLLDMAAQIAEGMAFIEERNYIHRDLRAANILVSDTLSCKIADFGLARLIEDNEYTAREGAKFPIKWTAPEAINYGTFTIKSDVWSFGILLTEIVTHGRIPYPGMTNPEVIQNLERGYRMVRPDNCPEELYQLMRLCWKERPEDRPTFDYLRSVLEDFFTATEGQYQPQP

Chain of Serine/threonine-protein kinase N2 (Homo sapiens) (Q16513 whole entry, looked up): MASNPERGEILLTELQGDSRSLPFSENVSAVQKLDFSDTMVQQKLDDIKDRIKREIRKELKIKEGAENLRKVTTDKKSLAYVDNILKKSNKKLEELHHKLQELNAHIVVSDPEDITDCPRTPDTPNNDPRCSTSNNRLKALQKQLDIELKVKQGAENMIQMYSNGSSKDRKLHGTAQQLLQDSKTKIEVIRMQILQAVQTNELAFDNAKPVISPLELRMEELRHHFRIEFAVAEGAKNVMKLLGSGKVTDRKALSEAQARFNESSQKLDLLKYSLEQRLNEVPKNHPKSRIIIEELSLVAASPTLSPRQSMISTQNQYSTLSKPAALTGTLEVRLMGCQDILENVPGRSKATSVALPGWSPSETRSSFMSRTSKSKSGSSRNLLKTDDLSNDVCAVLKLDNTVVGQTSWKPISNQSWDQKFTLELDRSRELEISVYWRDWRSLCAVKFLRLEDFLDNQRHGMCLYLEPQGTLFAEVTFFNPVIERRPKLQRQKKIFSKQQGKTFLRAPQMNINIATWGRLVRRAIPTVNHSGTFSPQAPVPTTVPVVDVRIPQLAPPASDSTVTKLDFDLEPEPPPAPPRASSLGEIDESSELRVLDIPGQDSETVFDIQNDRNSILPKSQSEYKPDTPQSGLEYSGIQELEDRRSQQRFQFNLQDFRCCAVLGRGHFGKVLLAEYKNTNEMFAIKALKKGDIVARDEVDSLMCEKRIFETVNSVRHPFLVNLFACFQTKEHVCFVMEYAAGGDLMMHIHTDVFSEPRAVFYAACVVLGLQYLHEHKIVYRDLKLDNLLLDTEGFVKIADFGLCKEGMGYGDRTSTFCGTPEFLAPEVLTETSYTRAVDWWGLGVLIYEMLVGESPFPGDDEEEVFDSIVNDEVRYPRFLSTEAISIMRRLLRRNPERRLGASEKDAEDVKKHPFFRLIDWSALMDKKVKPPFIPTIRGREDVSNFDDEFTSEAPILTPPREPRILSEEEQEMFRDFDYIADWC
Chain of Casein kinase I isoform alpha (Homo sapiens) (P48729 2-337 limits assumed): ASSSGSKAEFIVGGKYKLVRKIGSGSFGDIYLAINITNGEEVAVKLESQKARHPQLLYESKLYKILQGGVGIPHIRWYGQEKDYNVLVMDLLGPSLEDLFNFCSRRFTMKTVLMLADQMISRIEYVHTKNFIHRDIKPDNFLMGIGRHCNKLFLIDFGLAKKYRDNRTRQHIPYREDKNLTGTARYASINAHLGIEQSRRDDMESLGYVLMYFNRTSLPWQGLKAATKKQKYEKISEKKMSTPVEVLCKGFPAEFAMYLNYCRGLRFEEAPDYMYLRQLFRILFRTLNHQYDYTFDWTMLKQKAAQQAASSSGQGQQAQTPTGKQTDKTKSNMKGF
Chain of Mitogen-activated protein kinase kinase kinase 11 (Homo sapiens) (Q16584 whole entry, looked up): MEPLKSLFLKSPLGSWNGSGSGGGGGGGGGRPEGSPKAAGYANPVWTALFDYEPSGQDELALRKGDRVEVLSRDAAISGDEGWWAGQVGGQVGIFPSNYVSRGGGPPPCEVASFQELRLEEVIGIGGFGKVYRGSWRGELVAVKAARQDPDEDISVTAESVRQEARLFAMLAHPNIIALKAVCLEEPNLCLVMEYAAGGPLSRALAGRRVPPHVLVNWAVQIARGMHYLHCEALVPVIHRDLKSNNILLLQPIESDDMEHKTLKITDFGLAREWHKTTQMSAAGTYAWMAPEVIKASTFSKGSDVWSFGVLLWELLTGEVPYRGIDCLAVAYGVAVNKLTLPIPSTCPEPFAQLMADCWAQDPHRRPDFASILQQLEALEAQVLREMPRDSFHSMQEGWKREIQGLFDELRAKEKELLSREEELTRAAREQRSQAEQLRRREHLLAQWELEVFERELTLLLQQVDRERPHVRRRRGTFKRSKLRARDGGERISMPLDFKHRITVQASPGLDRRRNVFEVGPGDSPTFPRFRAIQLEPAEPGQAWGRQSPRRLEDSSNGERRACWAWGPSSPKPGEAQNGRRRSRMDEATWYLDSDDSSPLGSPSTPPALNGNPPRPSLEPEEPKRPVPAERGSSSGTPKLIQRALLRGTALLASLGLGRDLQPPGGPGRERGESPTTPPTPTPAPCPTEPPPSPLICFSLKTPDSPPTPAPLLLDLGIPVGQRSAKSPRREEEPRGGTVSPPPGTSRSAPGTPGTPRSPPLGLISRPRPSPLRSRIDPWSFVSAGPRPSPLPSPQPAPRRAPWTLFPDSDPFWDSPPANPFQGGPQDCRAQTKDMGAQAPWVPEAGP
Chain of Mitogen-activated protein kinase 1 (Homo sapiens) (P28482 whole entry): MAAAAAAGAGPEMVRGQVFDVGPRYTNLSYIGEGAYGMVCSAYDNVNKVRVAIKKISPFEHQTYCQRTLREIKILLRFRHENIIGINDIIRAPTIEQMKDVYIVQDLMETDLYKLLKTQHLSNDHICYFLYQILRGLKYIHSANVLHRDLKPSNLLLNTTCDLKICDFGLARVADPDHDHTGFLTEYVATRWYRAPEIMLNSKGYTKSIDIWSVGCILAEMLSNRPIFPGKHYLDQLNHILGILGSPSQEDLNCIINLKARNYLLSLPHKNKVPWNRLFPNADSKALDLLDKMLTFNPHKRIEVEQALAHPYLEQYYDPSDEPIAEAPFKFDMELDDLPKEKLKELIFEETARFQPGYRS

Turning to `CN1CCN(CCC(=O)Nc2ccc3c(C#N)cnc(Nc4cccc(Br)c4)c3c2)CC1`, the Activity in [1] is 65%; in [2], 38%; in assay [3] it was 91%; in assay [4], 9%; in [5], 99%; in [6] it was 100%. Moreover, the Activity in [7] is 95%; in assay [8], 57%; in assay [9], 90%; in assay [10], 100%; in [11] it was 54%; in assay [12] it was 87%. The Activity in assay [13] came to 81%; in assay [14], 32%.
Regarding `CN(C)CCCC(=O)Nc1ccc2c(C#N)cnc(Nc3cccc(Br)c3)c2c1`, the Activity in assay [1] was 59%; in assay [2] it was 11%; in [3], 82%; in assay [4], 11%; in [5], 97%; in assay [6], 100%. Further, the Activity in [7] was determined as 100%; in assay [8], 69%; in assay [9] it was 98%; in assay [10], 100%; in assay [11], 59%; in [12] it was 100%. Moreover, the Activity in [13] was determined as 96%; in assay [14], 32%.
On to `CN(C)C/C=C/C(=O)Nc1ccc2c(C#N)cnc(Nc3cccc(Br)c3)c2c1`, for which the Activity in assay [1] is 73%; in assay [2] it was 53%; in [3] it was 82%; in assay [4] it was 33%; in [5], 91%; in assay [6] it was 88%. Besides, the Activity was 81% in [7]; 21% in assay [8]; 100% in assay [9]; 84% in assay [10]; 58% in assay [11]; 86% in assay [12]. Further, the Activity in assay [13] came out at 74%; in assay [14] it was 60%.
